The source made the active and inactive calls. The calls are words filed in the database; no cut-off is given here.
Tests used:
[1] = target: T1, Peroxisome proliferator-activated receptor gamma (Homo sapiens) (UniProt P37231); assay: Agonist activity at human PPARgamma expressed in HEK293 cells co-transfected with PPRE assessed as beta-galactosidase signal at 25 uM after 48 hrs by reporter gene assay relative to control; assay type: functional, cell-based
T1 sequence (whole entry): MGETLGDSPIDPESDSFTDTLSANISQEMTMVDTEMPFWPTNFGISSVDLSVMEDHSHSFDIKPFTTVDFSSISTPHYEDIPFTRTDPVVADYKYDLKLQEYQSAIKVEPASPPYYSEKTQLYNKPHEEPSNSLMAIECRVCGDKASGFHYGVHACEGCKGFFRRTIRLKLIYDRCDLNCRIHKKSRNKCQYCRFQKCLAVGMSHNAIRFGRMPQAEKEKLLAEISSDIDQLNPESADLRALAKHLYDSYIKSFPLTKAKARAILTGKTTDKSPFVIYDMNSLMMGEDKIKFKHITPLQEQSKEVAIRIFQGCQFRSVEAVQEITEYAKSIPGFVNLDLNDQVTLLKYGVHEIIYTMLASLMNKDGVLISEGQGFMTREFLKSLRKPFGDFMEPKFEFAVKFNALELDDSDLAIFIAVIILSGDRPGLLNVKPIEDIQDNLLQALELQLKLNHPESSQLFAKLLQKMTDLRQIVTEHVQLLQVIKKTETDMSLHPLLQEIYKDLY
In short: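 HEK293 cells were transfected with FuGENE 6 using a PPRE-luciferase reporter, pSG5-hPPARγ1 and a β-galactosidase control plasmid. After 24 h they were replated at 5 × 10⁴ cells/well, attached overnight, then treated for 48 h with 0.1% DMSO as vehicle. Luciferase was read, normalized to the β-gal signal and reported as fold activation over vehicle. Mean of two experiments in triplicate.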

[2] = target: T2, Peroxisome proliferator-activated receptor alpha (Homo sapiens) (UniProt Q07869); assay: Agonist activity at human PPARalpha expressed in HEK293 cells co-transfected with PPRE assessed as beta-galactosidase signal at 40 uM after 48 hrs by reporter gene assay relative to control; assay type: functional, cell-based
T2 sequence (whole entry): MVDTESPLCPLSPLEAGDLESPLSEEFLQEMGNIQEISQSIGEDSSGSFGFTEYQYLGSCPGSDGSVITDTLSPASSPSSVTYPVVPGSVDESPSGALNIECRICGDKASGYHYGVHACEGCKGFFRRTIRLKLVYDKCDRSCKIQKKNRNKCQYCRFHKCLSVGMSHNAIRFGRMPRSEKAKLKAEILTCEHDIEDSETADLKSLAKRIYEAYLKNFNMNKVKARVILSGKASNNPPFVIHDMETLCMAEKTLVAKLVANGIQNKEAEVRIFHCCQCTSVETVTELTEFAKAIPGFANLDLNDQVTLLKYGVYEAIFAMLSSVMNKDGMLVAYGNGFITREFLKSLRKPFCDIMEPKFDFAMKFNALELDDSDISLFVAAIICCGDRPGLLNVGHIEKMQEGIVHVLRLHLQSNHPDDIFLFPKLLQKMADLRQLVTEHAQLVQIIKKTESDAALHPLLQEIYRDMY
In short: (§1)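 Human PPARα transactivation in HEK293 cells grown in DMEM/F-12 with 10% heat-inactivated FBS. Cells were transfected with FuGENE 6 using a PPRE-luciferase reporter, pBI-G-hPPARα and a β-galactosidase control plasmid. After 24 h they were replated at 5 × 10⁴ cells/well, attached overnight, then dosed for 48 h with 0.1% DMSO as vehicle. Luciferase was normalized to β-gal and expressed as fold over vehicle. Two experiments, each in triplicate.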

[3] = target: T2, Peroxisome proliferator-activated receptor alpha (Homo sapiens); assay: Agonist activity at human PPARalpha expressed in HEK293 cells co-transfected with PPRE assessed as beta-galactosidase signal at 25 uM after 48 hrs by reporter gene assay relative to control; assay type: functional, cell-based; in short: as §1
[4] = Cytotoxicity against HEK293 cells assessed as viable cells at 100 uM after 48 hrs by aqueous one solution cell proliferation assay relative to control; assay type: cell-based; details: human, read-out: Activity
In short: (§2)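 HEK293 cells were seeded overnight, then exposed to 0–100 μM compound for 48 h at 37 °C in 5% CO₂. MTS reagent was added for a further 2 h and absorbance read at 490 nm. Viability is given as % relative to DMSO vehicle control. Two experiments, each in quadruplicate.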

[5] = target: T3, Peroxisome proliferator-activated receptor gamma (Homo sapiens, UniProt P37231); assay: Agonist activity at human PPARgamma assessed as luciferase activity by transactivation assay; assay type: functional
T3 sequence (P37231 whole entry): T1 sequence (whole entry)
In short: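 Transiently transfected HEK293 (PPRE-luciferase reporter plus pSG5-hPPARγ1 and β-gal control), compound exposure 48 h. EC50 is the ligand concentration giving half-maximal fold induction of β-gal-normalized luciferase, fitted by nonlinear regression. Means of three experiments.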

[6] = Cytotoxicity against HEK293 cells assessed as viable cells at 50 uM after 48 hrs by aqueous one solution cell proliferation assay relative to control; assay type: cell-based; details: human, read-out: Activity; in short: as §2
[7] = target: T4, Peroxisome proliferator-activated receptor alpha (Homo sapiens, UniProt Q07869); assay: Agonist activity at human PPARalpha assessed as luciferase activity by transactivation assay; assay type: functional
T4 sequence (Q07869 whole entry): T2 sequence (whole entry)

[8] = Cytotoxicity against HEK293 cells assessed as viable cells at 10 uM after 48 hrs by aqueous one solution cell proliferation assay relative to control; assay type: cell-based; details: human, read-out: Activity; in short: as §2

SMILES | fold change (FC) [1] | other results
Oc1ccc(-c2n[nH]c(C(F)(F)F)c2-c2ccc(F)cc2)c(O)c1 | 3.9 | –
O=c1c(-c2cccc(OC(F)(F)F)c2)coc2cc(O)ccc12 | 2.1 | –
Oc1ccc(-c2n[nH]cc2-c2ccc(F)cc2)c(O)c1 | 1.7 | –
COc1cccc(/C=C/C(=O)c2ccc(O)cc2O)c1 | 2.1 | –
O=c1c(-c2cc(F)c(F)c(F)c2)coc2cc(O)ccc12 | 1.4 | –
O=C1C[C@@H](c2ccc(O)cc2)Oc2cc(O)cc(O)c21 | 1.7 | fold change (FC) [2]: 1.7; fold change (FC) [3]: 1.2
COc1ccc(-c2coc3cc(O)ccc3c2=O)c(OC)n1 | – | Activity [1]: inactive
COc1ccc(-c2coc3cc(O)ccc3c2=O)cc1OC | 10.5 | –
Cc1[nH]nc(-c2ccc(O)cc2O)c1-c1ccc(F)cc1 | 5.3 | –
CCc1cc2c(=O)c(-c3ccc4c(c3)OCO4)c(C(F)(F)F)oc2cc1O | – | Activity [1]: inactive
O=c1c(-c2ccc(O)c(O)c2)coc2cc(O)ccc12 | 7.5 | –
CN(CCOc1ccc(C[C@H](Nc2ccccc2C(=O)c2ccccc2)C(=O)O)cc1)c1ccccn1 | – | viability at 48 h, 100 µM [4]: 33%
COc1ccc([C@@H]2CC(=O)c3c(O)cc(O)cc3O2)cc1O | 3.8 | fold change (FC) [2]: 2; fold change (FC) [3]: 1.9
CN(CCOc1ccc(CC2SC(=O)NC2=O)cc1)c1ccccn1 (stereo not given) [ROSIGLITAZONE] | – | viability at 48 h, 100 µM [4]: 46%
O=c1c(-c2cccc(F)c2)coc2cc(O)ccc12 | 4.1 | –
O=c1cc(-c2cccc(O)c2)oc2cc(O)ccc12 | 6.3 | fold change (FC) [2]: 14.8; fold change (FC) [3]: 8.2
O=c1c(-c2ccc(O)cc2)coc2cc(O)c(O)cc12 | 4.4 | fold change (FC) [2]: 4; fold change (FC) [3]: 1.8
O=c1c(-c2ccc3c(c2)OCCO3)coc2cc(O)ccc12 | 11.3 | –
COc1ccc(-c2c(-c3ccc(O)cc3O)n[nH]c2C)cc1 | 2.2 | –
O=c1c(-c2ccc(O)cc2)coc2cc(O)cc(O)c12 | 3.4 | –
COc1ccc(-c2cc(=O)c3c(O)cc(O)cc3o2)cc1 | 7.7 | fold change (FC) [2]: 5.2; fold change (FC) [3]: 2.3
COc1ccc(-c2coc3cc(O)ccc3c2=O)cc1 | 12.8 | fold change (FC) [2]: 7.8; fold change (FC) [3]: 7.5
O=c1c(-c2ccc(F)cc2F)coc2cc(O)ccc12 | 13.8 | –
COc1ccc(/C=C/C(=O)c2ccc(O)cc2O)cc1OC | 3.5 | –
COc1ccccc1/C=C/C(=O)c1ccc(O)cc1O | 1.1 | –
COc1cccc(-c2coc3cc(O)ccc3c2=O)c1 | 57.5 | fold change (FC) [2]: 43; EC50 [5]: 22.3 µM; viability at 48 h, 50 µM [6]: > 67%; viability at 48 h, 100 µM [4]: > 60%; EC50 [7]: 23.1 µM; fold change (FC) [3]: 16.5; viability at 48 h, 10 µM [8]: > 90%
COc1ccc(-c2cc(=O)c3c(O)cc(O)cc3o2)cc1O | 7.3 | fold change (FC) [2]: 3.8; fold change (FC) [3]: 2.8
CCc1cc2c(=O)c(-c3ccc4c(c3)OCO4)c(C)oc2cc1OCC(=O)O | 2.3 | –
CCc1cc2c(=O)c(-c3ccc4c(c3)OCO4)c(C)oc2cc1O | 5.3 | –

— ChEMBL document CHEMBL1154598, “7-Hydroxy-benzopyran-4-one derivatives: a novel pharmacophore of peroxisome proliferator-activated receptor alpha and -gamma (PPARalpha and gamma) dual agonists” (J Med Chem, 2009)
